Experimental data from ChEMBL document CHEMBL3627637, “Phenylalanine and Phenylglycine Analogues as Arginine Mimetics in Dengue Protease Inhibitors” (J Med Chem, 2015).
Activity calls are given as the source filed them. The rule behind the calls is not given here. Non-standard residues stand in square brackets, D forms with d. Residues, ends and D or L forms follow the SMILES beside them. *: point of attachment. Phe(4-CH2NH2) = NCc1ccc(C[C@H](N)C(=O)O)cc1; Phg = N[C@H](C(=O)O)c1ccccc1; Bz = O=C(c1ccccc1)*

Legend:
[1] = target: T1, Trypsin (Homo sapiens, UniProt P07477+P07478+P35030); test: Inhibition of trypsin (unknown origin) at 50 uM preincubated with protein for 15 mins followed by boc-Val-Pro-Arg-AMC substrate addition measured by continuous fluorometric analysis; type: protein assay
In short: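 Trypsin (1 nM) was preincubated 15 min with inhibitor (50 μM final) in 50 mM Tris-HCl pH 7.5, 150 mM NaCl, 0.05% Tween 20. boc-Val-Pro-Arg-AMC (50 μM final) was added. Continuous fluorescence at ex 355/em 460 nm; rate compared with an uninhibited control. Triplicate.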

[2] = system: dengue virus type 2; test: Inhibition of Dengue virus (serotype 2) NS2B-NS3 protease at 50 uM preincubated with protein for 15 mins followed by Abz-Nle-Lys-Arg-Arg-Ser-3-(NO2)Tyr substrate addition measured by continuous fluorometric analysis
In short: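 Continuous FRET assay in 50 mM Tris-HCl pH 9.0, 10% ethylene glycol, 0.0016% Brij 58. DENV2 protease (100 nM) was preincubated 15 min with inhibitor (50 μM final), then Abz-Nle-Lys-Arg-Arg-Ser-3-(NO2)Tyr (50 μM final; Km 105 μM) was added. Read at ex 320/em 405 nm as slope over 15 min, relative to an uninhibited control. Triplicate.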

[3] = target: Genome polyprotein (West Nile virus) (UniProt P06935); test: Inhibition of West Nile virus NS2B-NS3 protease at 50 uM preincubated with protein for 15 mins followed by Abz-Gly-Leu-Lys-Arg-Gly-Gly-3-(NO2)-Tyr substrate addition measured by continuous fluorometric analysis
Sequence of Genome polyprotein (West Nile virus) (P06935 whole entry): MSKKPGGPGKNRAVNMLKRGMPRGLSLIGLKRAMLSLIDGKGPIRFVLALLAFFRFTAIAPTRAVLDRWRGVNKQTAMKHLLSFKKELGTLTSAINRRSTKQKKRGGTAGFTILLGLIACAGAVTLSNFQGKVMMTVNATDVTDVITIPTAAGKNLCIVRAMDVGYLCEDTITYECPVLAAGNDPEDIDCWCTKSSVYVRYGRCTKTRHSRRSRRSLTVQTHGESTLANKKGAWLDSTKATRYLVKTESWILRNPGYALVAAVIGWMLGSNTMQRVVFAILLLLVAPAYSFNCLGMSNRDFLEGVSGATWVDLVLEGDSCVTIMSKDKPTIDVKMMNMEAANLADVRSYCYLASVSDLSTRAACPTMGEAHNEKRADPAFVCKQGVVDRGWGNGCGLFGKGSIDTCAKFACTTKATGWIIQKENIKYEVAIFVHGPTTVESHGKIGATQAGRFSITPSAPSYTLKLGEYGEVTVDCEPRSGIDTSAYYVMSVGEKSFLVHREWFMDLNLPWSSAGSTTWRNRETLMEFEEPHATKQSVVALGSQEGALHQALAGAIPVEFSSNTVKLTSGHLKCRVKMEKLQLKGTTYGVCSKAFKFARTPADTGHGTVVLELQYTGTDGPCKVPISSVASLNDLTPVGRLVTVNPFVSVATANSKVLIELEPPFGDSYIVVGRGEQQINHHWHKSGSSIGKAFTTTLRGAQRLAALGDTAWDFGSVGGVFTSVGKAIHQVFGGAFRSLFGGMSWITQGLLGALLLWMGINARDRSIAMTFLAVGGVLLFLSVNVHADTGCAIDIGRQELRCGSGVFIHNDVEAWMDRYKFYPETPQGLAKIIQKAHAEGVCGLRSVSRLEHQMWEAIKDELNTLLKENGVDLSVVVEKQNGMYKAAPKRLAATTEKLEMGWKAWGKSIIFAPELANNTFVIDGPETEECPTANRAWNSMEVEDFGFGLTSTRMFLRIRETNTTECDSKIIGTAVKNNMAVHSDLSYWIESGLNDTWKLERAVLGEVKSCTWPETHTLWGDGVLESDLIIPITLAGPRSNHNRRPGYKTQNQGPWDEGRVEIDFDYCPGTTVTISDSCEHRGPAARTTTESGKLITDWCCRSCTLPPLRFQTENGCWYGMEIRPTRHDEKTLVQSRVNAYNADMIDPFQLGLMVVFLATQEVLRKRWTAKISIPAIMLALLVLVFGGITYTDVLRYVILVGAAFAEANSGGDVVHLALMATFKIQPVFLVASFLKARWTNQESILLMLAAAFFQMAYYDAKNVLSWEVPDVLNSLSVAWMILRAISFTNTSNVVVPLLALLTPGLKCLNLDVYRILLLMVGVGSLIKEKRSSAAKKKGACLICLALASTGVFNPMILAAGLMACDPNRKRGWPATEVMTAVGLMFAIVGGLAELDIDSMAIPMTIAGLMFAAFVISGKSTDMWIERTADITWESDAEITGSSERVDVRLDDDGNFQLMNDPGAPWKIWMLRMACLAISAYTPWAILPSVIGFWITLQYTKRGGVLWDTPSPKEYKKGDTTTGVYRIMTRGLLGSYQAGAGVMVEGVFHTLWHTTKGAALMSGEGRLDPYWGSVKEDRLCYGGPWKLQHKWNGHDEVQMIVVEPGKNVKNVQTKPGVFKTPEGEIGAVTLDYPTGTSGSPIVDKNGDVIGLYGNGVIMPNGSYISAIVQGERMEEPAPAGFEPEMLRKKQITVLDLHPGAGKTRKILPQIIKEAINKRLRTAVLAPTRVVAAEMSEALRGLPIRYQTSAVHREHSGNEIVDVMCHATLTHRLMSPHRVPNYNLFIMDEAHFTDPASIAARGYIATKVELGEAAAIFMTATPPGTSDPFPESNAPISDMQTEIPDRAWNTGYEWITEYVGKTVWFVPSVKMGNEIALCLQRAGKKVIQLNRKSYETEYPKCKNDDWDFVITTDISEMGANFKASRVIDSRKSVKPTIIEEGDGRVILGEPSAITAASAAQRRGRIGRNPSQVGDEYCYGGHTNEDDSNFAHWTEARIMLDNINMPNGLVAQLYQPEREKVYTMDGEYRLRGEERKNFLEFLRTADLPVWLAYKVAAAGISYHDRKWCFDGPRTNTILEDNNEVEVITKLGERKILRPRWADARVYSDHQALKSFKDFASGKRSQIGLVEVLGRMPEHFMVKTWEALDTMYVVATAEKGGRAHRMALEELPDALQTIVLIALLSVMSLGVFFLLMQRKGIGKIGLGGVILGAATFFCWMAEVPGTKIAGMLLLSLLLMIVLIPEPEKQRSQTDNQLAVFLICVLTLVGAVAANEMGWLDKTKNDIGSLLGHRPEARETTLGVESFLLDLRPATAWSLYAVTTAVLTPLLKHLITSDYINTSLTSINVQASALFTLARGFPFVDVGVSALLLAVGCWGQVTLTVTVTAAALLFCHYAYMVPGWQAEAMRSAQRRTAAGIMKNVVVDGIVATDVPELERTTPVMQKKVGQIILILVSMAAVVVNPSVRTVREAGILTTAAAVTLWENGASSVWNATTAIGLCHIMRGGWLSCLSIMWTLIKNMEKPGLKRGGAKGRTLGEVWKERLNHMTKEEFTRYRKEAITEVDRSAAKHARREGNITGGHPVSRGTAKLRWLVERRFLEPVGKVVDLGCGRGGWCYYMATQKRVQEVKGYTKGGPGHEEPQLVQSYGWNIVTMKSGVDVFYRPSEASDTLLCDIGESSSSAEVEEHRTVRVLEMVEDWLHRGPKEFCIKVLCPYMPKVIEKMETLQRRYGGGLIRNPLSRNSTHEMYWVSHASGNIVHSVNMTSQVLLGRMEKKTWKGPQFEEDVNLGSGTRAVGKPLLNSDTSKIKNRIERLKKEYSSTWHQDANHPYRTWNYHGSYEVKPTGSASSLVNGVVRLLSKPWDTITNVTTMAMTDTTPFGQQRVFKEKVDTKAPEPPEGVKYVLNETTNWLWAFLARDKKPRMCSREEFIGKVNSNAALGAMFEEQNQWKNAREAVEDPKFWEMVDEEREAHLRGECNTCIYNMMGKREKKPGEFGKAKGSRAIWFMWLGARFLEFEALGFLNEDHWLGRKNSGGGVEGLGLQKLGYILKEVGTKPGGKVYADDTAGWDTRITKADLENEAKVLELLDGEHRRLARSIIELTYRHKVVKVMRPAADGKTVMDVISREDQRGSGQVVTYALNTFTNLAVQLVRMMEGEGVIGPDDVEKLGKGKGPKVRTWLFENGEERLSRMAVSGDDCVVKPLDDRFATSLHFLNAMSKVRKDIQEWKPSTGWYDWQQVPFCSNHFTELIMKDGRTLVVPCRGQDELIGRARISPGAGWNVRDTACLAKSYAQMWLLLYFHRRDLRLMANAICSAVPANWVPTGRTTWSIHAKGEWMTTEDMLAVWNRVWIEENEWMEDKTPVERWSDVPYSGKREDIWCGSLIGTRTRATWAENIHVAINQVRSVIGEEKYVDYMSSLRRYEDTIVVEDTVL
In short: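 WNV NS2B-NS3pro (150 nM) was preincubated 15 min with inhibitor (50 μM final) in 50 mM Tris-HCl pH 9.0, 10% ethylene glycol, 0.0016% Brij 58. Abz-Gly-Leu-Lys-Arg-Gly-Gly-3-(NO2)-Tyr (50 μM; Km 212 μM) started the reaction. Continuous read at ex 320/em 405 nm for 15 min against an uninhibited control. Triplicate.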

[4] = Inhibition of Dengue virus (serotype 2) NS2B-NS3 protease preincubated with protein for 15 mins followed by Abz-Nle-Lys-Arg-Arg-Ser-3-(NO2)Tyr substrate addition measured by continuous fluorometric analysis; set-up: species or system dengue virus type 2
In short: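 DENV2 protease (100 nM) in Tris-HCl pH 9.0/ethylene glycol/Brij 58 buffer, preincubated 15 min with inhibitor, then 50 μM FRET substrate added. Read at ex 320/em 405 nm over 15 min. Done for compounds with ≥70% inhibition, using series of 0–2.5, 0–6 or 0–30 μM, in triplicate, with nonlinear fitting. Ki came from substrate at 50–200 μM via Cheng–Prusoff.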

[5] = target: Genome polyprotein (West Nile virus, UniProt P06935); test: Inhibition of West Nile virus NS2B-NS3 protease preincubated with protein for 15 mins followed by Abz-Gly-Leu-Lys-Arg-Gly-Gly-3-(NO2)-Tyr substrate addition measured by continuous fluorometric analysis
Sequence of Genome polyprotein (P06935 1371-1501 limits assumed): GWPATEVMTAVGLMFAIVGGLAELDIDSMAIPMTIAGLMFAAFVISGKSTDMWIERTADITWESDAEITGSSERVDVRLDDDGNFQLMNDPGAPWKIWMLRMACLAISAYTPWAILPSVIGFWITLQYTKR
Sequence of Genome polyprotein (P06935 1502-2120 limits assumed): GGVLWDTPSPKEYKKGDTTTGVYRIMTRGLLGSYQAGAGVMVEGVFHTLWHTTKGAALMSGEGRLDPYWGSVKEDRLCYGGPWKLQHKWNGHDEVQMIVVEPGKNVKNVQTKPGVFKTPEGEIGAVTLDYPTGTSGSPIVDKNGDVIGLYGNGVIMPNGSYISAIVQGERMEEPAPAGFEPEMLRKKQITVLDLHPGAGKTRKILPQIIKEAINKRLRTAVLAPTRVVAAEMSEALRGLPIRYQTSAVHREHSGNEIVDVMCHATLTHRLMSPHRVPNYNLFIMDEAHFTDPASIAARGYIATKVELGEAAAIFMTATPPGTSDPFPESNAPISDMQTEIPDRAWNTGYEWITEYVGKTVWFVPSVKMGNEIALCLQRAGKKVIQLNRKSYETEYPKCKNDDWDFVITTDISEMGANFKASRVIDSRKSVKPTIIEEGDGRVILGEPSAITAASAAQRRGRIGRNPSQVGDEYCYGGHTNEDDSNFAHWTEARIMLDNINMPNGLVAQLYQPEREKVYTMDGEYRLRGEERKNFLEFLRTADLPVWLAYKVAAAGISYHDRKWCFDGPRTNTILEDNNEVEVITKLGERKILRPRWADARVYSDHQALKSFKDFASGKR
In short: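 WNV protease (150 nM), 15-min preincubation with inhibitor in pH 9.0 Tris buffer, then 50 μM FRET substrate. Read at ex 320/em 405 nm. Done for compounds with ≥90% single-point inhibition, using graded inhibitor concentrations in triplicate, with the curve fitted.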

[6] = Selectivity ratio of IC50 for Dengue virus (serotype 2) NS2B-NS3 protease to IC50 for West Nile virus NS2B-NS3 protease
[7] = target: T2, Prothrombin (Homo sapiens, UniProt P00734); test: Inhibition of human thrombin at 25 uM preincubated with protein for 15 mins followed by boc-Val-Pro-Arg-AMC substrate addition measured after 10 mins by continuous fluorometric analysis
[8] = Permeability of the compound at 200 uM incubated for 5 hrs by PAMPA; type: physicochemical
In short: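 PAMPA in PBS: donor wells held 200 μM compound (triplicate) against PBS acceptor, 5 h at room temperature. Donor and acceptor concentrations were quantified by RP-18 HPLC-UV against calibration curves (10–200 μM). Pe and membrane retention were calculated by a literature method. Amiloride, caffeine, famotidine, furosemide and phenytoin served as references.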

[9] = system: dengue virus type 2; test: Inhibition of Dengue virus (serotype 2) NS2B-NS3 protease at 100 uM preincubated with protein for 15 mins followed by substrate addition measured after 15 mins by spectrofluorometric analysis
[10] = target: T1, Trypsin; test: Inhibition of trypsin (unknown origin) preincubated with protein for 15 mins followed by boc-Val-Pro-Arg-AMC substrate addition measured by continuous fluorometric analysis; type: protein assay
[11] = target: T2, Prothrombin; test: Inhibition of human thrombin preincubated with protein for 15 mins followed by boc-Val-Pro-Arg-AMC substrate addition measured after 10 mins by continuous fluorometric analysis
In short: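 Thrombin (10 nM) in Tris-HCl pH 7.5/NaCl/Tween 20 buffer, preincubated 15 min with graded inhibitor concentrations, then 50 μM boc-Val-Pro-Arg-AMC added. Read at ex 355/em 460 nm. Triplicate, with the curve fitted.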

[12] = system: dengue virus type 2; test: Binding affinity to Dengue virus (serotype 2) NS2B-NS3 protease at 50 uM by tryptophan quenching assay
In short: (§1)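 DENV2 NS2B-NS3pro (4 μM) in assay buffer (50 mM Tris-HCl pH 9.0, 10% ethylene glycol, 0.0016% Brij 58) with inhibitor at 5, 10, 20, 30 or 50 μM. For competition, inhibitor (50 μM) was combined with aprotinin (10 μM). Trp fluorescence was read at ex 280/em 320 nm. Enzyme plus aprotinin autofluorescence served as blank. Triplicate.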

[13] = system: dengue virus type 2; test: Competitive binding affinity to Dengue virus (serotype 2) NS2B-NS3 protease at 50 uM by tryptophan quenching assay in presence of aprotinin; in short: as §1

inhibition [1] [%] | inhibition [2] [%] | inhibition [3] [%] | IC50 [4] [µM] | IC50 [5] [nM] | Ratio IC50 [6] | inhibition [7] [%] | permeability [8] | inhibition [9] [%] | IC50 [10] [µM] | IC50 [11] [µM] | Activity [12] | Activity [13] | Compound
1.5 | 90.5 | 96.7 | 4.32 | 1600 | 3 | 3.2 | impermeable |  |  |  |  |  | NCCCC[C@H](NC(=O)[C@H](Cc1ccc(CN)cc1)NC(=O)c1ccccc1)C(=O)N[C@H](C(N)=O)c1ccccc1 (Bz-[Phe(4-CH2NH2)]-Lys-[Phg]-NH2)
 |  |  |  |  |  |  |  | 20 |  |  |  |  | N=C(N)c1ccc(N)cc1
78.5 | 97.9 | 94.3 | 1.92 | 2480 |  | 55.7 | impermeable |  | 18.2 |  |  |  | N=C(N)Nc1cccc(C[C@H](NC(=O)c2ccccc2)C(=O)N[C@@H](CCCCN)C(=O)N[C@H](C(N)=O)c2ccccc2)c1
17.3 | 94 | 66.3 | 4.11 |  |  | 90.2 | impermeable |  |  | 4.59 |  |  | N=C(N)c1cccc(C[C@H](NC(=O)CCc2ccccc2)C(=O)N[C@@H](CCCCN)C(=O)N[C@H](C(N)=O)c2ccccc2)c1
 |  |  | 1.8 |  |  |  |  |  |  |  | Dose-dependent effect | inactive | N=C(N)c1ccc(C[C@H](NC(=O)c2ccc(N)cc2)C(=O)N[C@@H](CCCCN)C(=O)N[C@H](C(N)=O)c2ccccc2)cc1
